Laboratory results published in ChEMBL document CHEMBL1121584, “Soft drugs. 3. A new class of anticholinergic agents” (J Med Chem, 1980).

Assays:
Cavia porcellus [1] = species: Cavia porcellus; experiment: Anticholinergic activity was measured by the guinea pig ileum test; c = NA means no activity found at the doses used.; type: functional
Procedure, shortened: (§1)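 Guinea pig whole ileum strips in McEwan's solution, gassed with O2/CO2 95:5, 37 °C organ bath, 1 g tension. Cumulative acetylcholine concentration-response curves were run to constancy, then repeated after 15–20 min equilibration with increasing antagonist concentrations. Mean curves gave dose ratios, from which competitive antagonism and pA2 were derived.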

Cavia porcellus [2] = species: Cavia porcellus; experiment: Antihistamine activity was measured by the guinea pig ileum test.; type: functional; conditions: for Kb: Cavia porcellus, Ileum, read-out: pA2 (converted)
Procedure, shortened: (§2)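 Guinea pig ileum strips, McEwan's solution, Carbogen, 37 °C, 1 g tension. Cumulative histamine concentration-response curves were recorded before and after 15–20 min equilibration with rising antagonist concentrations. pA2 came from dose ratios of mean curves.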

Cavia porcellus [3] = species: Cavia porcellus; experiment: Anticholinergic activity was measured by the guinea pig ileum test.; type: functional; conditions: for Kb: Cavia porcellus, Ileum, read-out: pA2 (converted); procedure, shortened: as §1
[4] = The hydrolytic kinetics expressed as Kobs was measured at 7.4 pH at 37 degree C; type: ADME; conditions: pH 7.4
Procedure, shortened: (§3)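 Chemical hydrolysis in 0.5 M potassium phosphate, pH 7.4, 37 °C. Rate was followed by appearance of the acid product or loss of the quaternary salt. Where salt contained amine hydrochloride, initial concentration was taken from final acid after complete hydrolysis. Half-life was estimated from both where resolved.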

[5] = Half life period was measured at 7.4 pH from d[acid]/dt.; type: ADME; conditions: pH 7.4; procedure, shortened: as §3
Cavia porcellus [6] = species: Cavia porcellus; experiment: Antihistamine activity was measured by the guinea pig ileum test; c = NA means no activity found at the doses used.; type: functional; procedure, shortened: as §2
[7] = Cholinergic potency was expressed in terms of relative activity vs acetylcholine; c = NA means no activity found at the doses used.; type: functional
Felis catus [8] = species: Felis catus; experiment: acetylcholine antagonist effect of compound on cat blood pressure at concentration 5.7*10e-9 in 7 min; type: functional
Procedure, shortened: (§4)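 Adult cats anesthetized ip with α-chloralose (80 mg/kg) plus sodium pentobarbitone (6 mg/kg), bilaterally vagotomized, artificially respired. Carotid arterial pressure recorded. Drugs given iv via brachial vein. Acetylcholine dose giving 70-80% of maximal vasodepressor response used throughout. Test drug injected, acetylcholine response checked 1 min later, then every ~2-3 min. Value is % of control vasodepressor response to acetylcholine.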

Cavia porcellus [9] = species: Cavia porcellus; experiment: Antihistamine activity was measured by the guinea pig ileum test; c = NA means no activity found at the doses used; type: functional; procedure, shortened: as §2
Felis catus [10] = species: Felis catus; experiment: acetylcholine antagonist effect of compound on cat blood pressure at concentration 5.7*10e-8 in 18 min; type: functional
Procedure, shortened: (§5)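 Adult cats under ip α-chloralose (80 mg/kg) plus pentobarbitone (6 mg/kg), bilaterally vagotomized and artificially respired. Carotid blood pressure was recorded. An iv acetylcholine dose giving 70–80% of maximal vasodepressor response was used. After iv test drug, acetylcholine responses were checked at 1 min and then every 2–3 min and expressed as % of control. Doses were given in mol/kg, escalating after recovery.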

Cavia porcellus [11] = species: Cavia porcellus; experiment: Anticholinergic activity was measured by the guinea pig ileum test; c = NA means no activity found at the doses used; type: functional; conditions: read-out: pA2 (converted); procedure, shortened: as §1
Felis catus [12] = experiment: acetylcholine antagonist effect of compound on cat blood pressure at concentration 5.7*10e-8 mol/kg in 1 min; type: functional; procedure, shortened: as §5
Felis catus [13] = species: Felis catus; experiment: acetylcholine antagonist effect of compound on cat blood pressure at concentration 5.7*10e-9 in 4 min; type: functional; procedure, shortened: as §4
Felis catus [14] = species: Felis catus; experiment: acetylcholine antagonist effect of compound on cat blood pressure at concentration 5.4*10e-8 in 33 min
[15] = Half life period was measured at 37 degree C in dog plasma from d[quant]/dt.; type: ADME, Canis lupus familiaris
Procedure, shortened: (§6)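 Fresh dog blood was centrifuged and the upper layer filtered through 0.8 and 0.2 µm membranes. 2 mL plasma samples with gentisic acid internal standard were incubated. 5 µL aliquots taken at intervals were assayed against acid standard curves in methanol. Rates came from acid appearance or quaternary salt loss.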

[16] = Cholinergic potency was expressed in terms of relative activity vs acetylcholine.; type: functional
Felis catus [17] = species: Felis catus; experiment: acetylcholine antagonist effect of compound on cat blood pressure at concentration 5.7*10e-9 in 2 min; type: functional; procedure, shortened: as §4
Felis catus [18] = species: Felis catus; experiment: acetylcholine antagonist effect of compound on cat blood pressure at concentration 5.4*10e-8 in 44 min
Felis catus [19] = species: Felis catus; experiment: acetylcholine antagonist effect of compound on cat blood pressure at concentration 5.4*10e-8 in 2 min
Felis catus [20] = species: Felis catus; experiment: acetylcholine antagonist effect of compound on cat blood pressure at concentration 5.7*10e-8 in 23 min; type: functional; procedure, shortened: as §5
Felis catus [21] = species: Felis catus; experiment: acetylcholine antagonist effect of compound on cat blood pressure at concentration 5.7*10e-9 in 1 min; type: functional; procedure, shortened: as §4
Felis catus [22] = species: Felis catus; experiment: acetylcholine antagonist effect of compound on cat blood pressure at concentration 5.7*10e-8 in 13 min; type: functional; procedure, shortened: as §5
[23] = The hydrolytic kinetics expressed as Kobs was measured at 9.4 pH at 36 degree C; type: ADME; conditions: pH 9.4
Procedure, shortened: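 Hydrolysis in 0.1 M sodium carbonate-bicarbonate, pH 9.4, ionic strength 0.5 (NaCl added), 36 °C. Kobsd was followed from the rate of acid formation.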

Canis familiaris [24] = species: Canis familiaris; experiment: The hydrolytic kinetics expressed as Kobs was measured in dog plasma at 37 degree C; type: ADME, Canis lupus familiaris; procedure, shortened: as §6
Felis catus [25] = species: Felis catus; experiment: acetylcholine antagonist effect of compound on cat blood pressure at concentration 5.4*10e-8 in 38 min
Felis catus [26] = species: Felis catus; experiment: acetylcholine antagonist effect of compound on cat blood pressure at concentration 5.7*10e-8 in 9 min; type: functional; procedure, shortened: as §4
Felis catus [27] = species: Felis catus; experiment: acetylcholine antagonist effect of compound on cat blood pressure at concentration 5.4*10e-8 in 28 min
Felis catus [28] = species: Felis catus; experiment: acetylcholine antagonist effect of compound on cat blood pressure at concentration 5.7*10e-8 in 5 min; type: functional; procedure, shortened: as §4
Canis familiaris [29] = species: Canis familiaris; experiment: The hydrolytic kinetics expressed as Kobs was measured in dog plasma at 36 degree C; type: ADME, Canis lupus familiaris; procedure, shortened: as §6
Felis catus [30] = species: Felis catus; experiment: acetylcholine antagonist effect of compound on cat blood pressure at concentration 5.7*10e-7 in 3 min; type: functional; procedure, shortened: as §5
Felis catus [31] = species: Felis catus; experiment: acetylcholine antagonist effect of compound on cat blood pressure at concentration 5.7*10e-7 in 18 min; type: functional; procedure, shortened: as §5
Felis catus [32] = species: Felis catus; experiment: acetylcholine antagonist effect of compound on cat blood pressure at concentration 5.7*10e-8 in 4 min; type: functional; procedure, shortened: as §4
Felis catus [33] = species: Felis catus; experiment: acetylcholine antagonist effect of compound on cat blood pressure at concentration 5.7*10e-8 in 10 min; type: functional; procedure, shortened: as §5
Felis catus [34] = species: Felis catus; experiment: acetylcholine antagonist effect of compound on cat blood pressure at concentration 5.7*10e-7 in 24 min; type: functional; procedure, shortened: as §5
Felis catus [35] = species: Felis catus; experiment: acetylcholine antagonist effect of compound on cat blood pressure at concentration 5.7*10e-7 in 6 min; type: functional; procedure, shortened: as §5
Felis catus [36] = species: Felis catus; experiment: acetylcholine antagonist effect of compound on cat blood pressure at concentration 5.7*10e-8 in 8 min; type: functional; procedure, shortened: as §4
Felis catus [37] = species: Felis catus; experiment: acetylcholine antagonist effect of compound on cat blood pressure at concentration 5.7*10e-7 in 21 min; type: functional; procedure, shortened: as §5
Felis catus [38] = species: Felis catus; experiment: acetylcholine antagonist effect of compound on cat blood pressure at concentration 5.7*10e-7 in 1 min; type: functional; procedure, shortened: as §5
Felis catus [39] = species: Felis catus; experiment: acetylcholine antagonist effect of compound on cat blood pressure at concentration 5.7*10e-8 in 6 min; type: functional; procedure, shortened: as §4
Felis catus [40] = species: Felis catus; experiment: acetylcholine antagonist effect of compound on cat blood pressure at concentration 5.7*10e-7 in 12 min; type: functional; procedure, shortened: as §5
Felis catus [41] = species: Felis catus; experiment: acetylcholine antagonist effect of compound on cat blood pressure at concentration 5.7*10e-7 in 9 min; type: functional; procedure, shortened: as §5
Felis catus [42] = species: Felis catus; experiment: acetylcholine antagonist effect of compound on cat blood pressure at concentration 5.7*10e-7 in 15 min; type: functional; procedure, shortened: as §5

CCC(C)C(=O)OC[N+]1(C)CCCC1 (configuration not stated)
pA2 (Cavia porcellus [1]): No activity
Kb (Cavia porcellus [2]): 2510 nM

CC1CCC[N+]1(C)COC(=O)C1(c2ccccc2)CC1.[Cl-] (configuration not stated)
Kb (Cavia porcellus [3]): 251 nM
K obs [4]: 0.00055 min⁻¹
half-life [5]: 21 h
Kb (Cavia porcellus [2]): 575 nM

C[N+]1(COC(=O)C2(c3ccccc3)CC2)CCCC1.[Cl-]
Kb (Cavia porcellus [3]): 1580 nM
K obs [4]: 0.00068 min⁻¹
pA2 (Cavia porcellus [6]): No activity
half-life [5]: 17 h

C[N+]1(COC(=O)C2(c3ccccc3)CCCC2)CCCC1.[Cl-]
Kb (Cavia porcellus [3]): 50.1 nM
K obs [4]: 0.000181 min⁻¹
pA2 (Cavia porcellus [6]): No activity
half-life [5]: 64 h

CC[N+](CC)(CC)COC(=O)C1(c2ccccc2)CC1.[Cl-]
K obs [4]: 0.00055 min⁻¹
pA2 (Cavia porcellus [1]): No activity
half-life [5]: 21 h

Cn1cc[n+](COC(=O)C23CC4CC(CC(C4)C2)C3)c1
Kb (Cavia porcellus [3]): 2000 nM
Activity [7]: No activity
Kb (Cavia porcellus [2]): 5010 nM

CCC(C)C(=O)OC[N+]1(C)CCCC1C (configuration not stated)
Kb (Cavia porcellus [3]): 12600 nM
Activity [7]: No activity

C[N+]1(COC(=O)C(c2ccccc2)C2CCCC2)CCCC1.[Cl-] (configuration not stated)
Response (Felis catus [8]): 100%
pA2 (Cavia porcellus [9]): No activity
Response (Felis catus [10]): 63%
Kb (Cavia porcellus [11]): 3.98 nM
Response (Felis catus [12]): 0%
Response (Felis catus [13]): 67%
Response (Felis catus [14]): 81%
K obs [4]: 0.000578 min⁻¹
half-life [15]: 6.5 h
Activity [16]: No activity
Response (Felis catus [17]): 0%
Response (Felis catus [18]): 88%
Response (Felis catus [19]): 0%
Response (Felis catus [20]): 63%
Response (Felis catus [21]): 0%
Response (Felis catus [22]): 31%
K obs [23]: 0.139 min⁻¹
K obs (Canis familiaris [24]): 0.00168 min⁻¹
Response (Felis catus [25]): 88%
Response (Felis catus [26]): 0%
Response (Felis catus [27]): 69%
Response (Felis catus [28]): 0%
K obs (Canis familiaris [29]): 0.00144 min⁻¹
half-life [5]: 20 h

CC[N+](CC)(CC)COC(=O)C(c1ccccc1)C1CCCC1 (configuration not stated)
Activity [7]: No activity
pA2 (Cavia porcellus [6]): No activity

C[N+]1(COC(=O)C23CC4CC(CC(C4)C2)C3)CCCC1
Kb (Cavia porcellus [3]): 126 nM

CC(=O)OC1C[N+]2(COC(=O)C(c3ccccc3)C3CCCC3)CCC1CC2.[Cl-] (configuration not stated)
pA2 (Cavia porcellus [3]): 8.6
pA2 (Cavia porcellus [2]): 5.7

CC[N+](CC)(CC)COC(=O)C(c1ccccc1)C1CCCCC1.[Cl-] (configuration not stated)
Response (Felis catus [30]): 0%
Response (Felis catus [31]): 78%
Response (Felis catus [12]): 0%
Response (Felis catus [32]): 50%
Response (Felis catus [33]): 100%
Response (Felis catus [34]): 100%
Response (Felis catus [35]): 0%
Response (Felis catus [36]): 83%
Kb (Cavia porcellus [3]): 2.51 nM
Response (Felis catus [37]): 93%
Response (Felis catus [38]): 0%
Response (Felis catus [39]): 67%
Response (Felis catus [19]): 0%
Response (Felis catus [40]): 43%
Response (Felis catus [41]): 0%
Response (Felis catus [42]): 60%
Kb (Cavia porcellus [2]): 2000 nM

CC(C(=O)OC[N+]1(C)CCCC1)(c1ccccc1)c1ccccc1.[Cl-]
Kb (Cavia porcellus [3]): 3.98 nM
K obs [4]: 0.000193 min⁻¹
pA2 (Cavia porcellus [6]): No activity
half-life [5]: 60 h
